Values after ≈ are worked out from the molar mass of the structure shown. Blank lines part the entries; values can stand above or below the molecule they belong to.
How the values were obtained:
HK853 [1] = biological target: T1, HK853 (Thermotoga maritima, UniProt Q9WZV7); test: High-throughput primary FP screen for displacement of ADP-BODIPY; type: binding; details: 20 μM compound
T1 sequence (Q9WZV7 232-489): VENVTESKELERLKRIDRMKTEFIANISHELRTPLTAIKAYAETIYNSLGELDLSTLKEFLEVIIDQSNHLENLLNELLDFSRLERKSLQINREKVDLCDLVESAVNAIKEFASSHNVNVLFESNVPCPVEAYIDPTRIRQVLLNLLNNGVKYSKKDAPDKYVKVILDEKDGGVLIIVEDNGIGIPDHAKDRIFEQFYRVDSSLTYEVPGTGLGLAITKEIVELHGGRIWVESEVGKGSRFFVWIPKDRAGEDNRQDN

HK853 [2] = biological target: T1, HK853; test: Control FP competition; type: binding
Summary of the method: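 Competition format: 25 μM HK853 plus 10 nM ADP-BODIPY probe with 0–1000 μM competing nucleotide and 5% (v/v) DMSO, in 50 mM Tris-HCl pH 7.8, 200 mM KCl, 5 mM MgCl2. Incubation and FP read as for binding, in triplicate. FP plotted against log molar competitor; IC50 from four-parameter logistic fit.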

VicK = biological target: T2, VicK (Streptococcus pneumoniae, UniProt Q8DPL8); test: Inhibition of VicK activity; type: biochemical
T2 sequence (Q8DPL8 36-449 limits assumed): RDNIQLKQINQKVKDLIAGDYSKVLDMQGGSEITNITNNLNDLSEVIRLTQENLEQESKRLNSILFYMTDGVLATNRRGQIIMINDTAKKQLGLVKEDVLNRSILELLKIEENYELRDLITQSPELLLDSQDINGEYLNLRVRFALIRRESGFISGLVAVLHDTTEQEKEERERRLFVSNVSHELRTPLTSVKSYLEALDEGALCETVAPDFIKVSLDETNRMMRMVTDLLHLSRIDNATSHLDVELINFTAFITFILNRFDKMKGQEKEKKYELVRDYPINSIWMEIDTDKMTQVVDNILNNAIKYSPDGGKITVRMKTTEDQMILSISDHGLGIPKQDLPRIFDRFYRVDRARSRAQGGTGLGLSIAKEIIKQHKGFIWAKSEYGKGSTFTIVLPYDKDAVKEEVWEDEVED
Summary of the method: (§1)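 Enzyme (VicK 2 μM; for CheA, 2 μM CheA plus 6 μM CheW) preincubated with test compound 30 min RT, then radioactive ATP mix added. Final: 3 μM ATP [γ-33P] (20 Ci mmol–1), 5% DMSO, 0.1% Triton X-100 in reaction buffer, pH 7.8. Reacted 30 min RT, quenched in SDS loading buffer, run on SDS-PAGE. Radioactive band density normalised to no-inhibitor control; IC50 from four-parameter logistic fit.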

CheA = biological target: T3, CheA (Escherichia coli, UniProt P07363); test: Inhibition of CheA activity; type: biochemical
T3 sequence (P07363 1-654): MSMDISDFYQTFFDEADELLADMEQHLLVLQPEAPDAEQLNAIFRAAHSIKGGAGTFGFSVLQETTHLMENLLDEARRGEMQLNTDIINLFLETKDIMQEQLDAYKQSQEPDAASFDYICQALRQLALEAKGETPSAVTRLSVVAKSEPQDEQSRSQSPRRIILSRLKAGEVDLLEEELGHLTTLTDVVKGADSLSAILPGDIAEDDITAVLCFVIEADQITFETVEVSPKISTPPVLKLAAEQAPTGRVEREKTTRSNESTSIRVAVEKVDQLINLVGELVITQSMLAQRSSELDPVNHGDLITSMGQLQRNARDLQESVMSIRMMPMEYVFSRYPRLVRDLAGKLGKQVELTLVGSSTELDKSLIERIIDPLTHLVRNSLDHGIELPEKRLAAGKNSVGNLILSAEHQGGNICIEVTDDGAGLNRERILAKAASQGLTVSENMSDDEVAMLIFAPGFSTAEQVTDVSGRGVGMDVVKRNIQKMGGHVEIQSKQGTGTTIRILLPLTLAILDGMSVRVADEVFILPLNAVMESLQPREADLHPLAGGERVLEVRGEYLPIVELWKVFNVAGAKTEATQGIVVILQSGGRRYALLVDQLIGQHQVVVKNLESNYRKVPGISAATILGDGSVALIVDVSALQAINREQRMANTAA
Summary of the method: as §1

HK853 [3] = biological target: T1, HK853; test: Inhibition of HK853 autophosphorylation activity; type: biochemical
E. coli DC2 = test: Broth microdilution antimicrobial testing; type: cell-based, Escherichia coli; details: for MIC: Escherichia coli, DC2, 20 h, read-out: MIC values E. coli DC2
Summary of the method: (§2)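 Serial dilutions in Mueller-Hinton Broth 2, inoculated at 5 × 10^5 cfu/mL; wells ≤5% DMSO. Growth, sterility, DMSO and known-antibiotic controls included; inoculum count checked by plating on MHB 2 agar. Incubated 20 h at 37 °C. MIC taken as lowest concentration with no growth visible to unaided eye.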

B. subtilis 3610 = test: Broth microdilution antimicrobial testing; type: cell-based, Bacillus subtilis; details: for MIC: Bacillus subtilis, 3610, 20 h, read-out: MIC values B. subtilis 3610; for MIC values B. subtilis 3610: n = 2
Summary of the method: as §2

Vero 76 cells = test: Cytotoxicity testing; type: cell-based, African green monkey; details: DMSO control, n = 2
four HK proteins = details: cited from earlier work
PhoQ = details: cited from earlier work

displacement of ADP-BODIPY (1) in primary screening (HTS) (HK853 [1]): failed to displace ADP-BODIPY (1)
Molecule: C=CCNC1=C2C[C@@H](C)C[C@H](OC)[C@H](O)[C@@H](C)/C=C(\C)[C@H](OC(N)=O)[C@@H](OC)/C=C\C=C(/C)C(=O)NC(=CC1=O)C2=O [17-AAG]

IC50 (HK853 [2]): 27.7 ± 0.9 µM | IC50 (VicK): 4.81 µM | IC50 (CheA): 21.5 µM | IC50 (HK853 [3]): 2.57 µM | increased potency over AMP (9) (HK853 [3]; from Table 1 IC50 values of HK inhibition): more than 300 fold
Molecule: Nc1ncnc2c1ncn2[C@@H]1O[C@H](COP(=O)(O)OP(=O)(O)O)[C@@H](O)[C@H]1O [ADP (3), adenosine diphosphate]

IC50 (HK853 [2]): 23 ± 1.1 µM
Molecule: Nc1ncnc2c1ncn2[C@@H]1O[C@H](COP(=O)(O)OP(=O)(O)OP(=O)(O)O)[C@@H](O)[C@H]1O [ATP (2), adenosine triphosphate]

Molecule: Nc1nc2ccc(OC(F)(F)F)cc2s1 [Compound 12, riluzole]
MIC (E. coli DC2): 128 µg/mL (≈ 547 µM) | IC50 (VicK): 618 µM | IC50 (CheA): 1340 µM | MIC (B. subtilis 3610): 293 µg/mL (≈ 1250 µM)

Molecule: O=c1cc(-c2ccc(O)c(O)c2)oc2cc(O)cc(O)c12 [Compound 15, luteolin]
MIC (E. coli DC2): 8 µg/mL (≈ 27.9 µM) | IC50 (VicK): 216 µM | IC50 (HK853 [3]): 15.1 µM | MIC (B. subtilis 3610): > 128 µg/mL

Molecule: C[S+](C)[O-] [DMSO, dimethyl sulfoxide]
MIC values E. coli DC2 (E. coli DC2; DMSO control, n = 2): 10–20% (v/v) | CC50 Vero 76 Cells (Vero 76 cells): >0.5% (v/v) | MIC values B. subtilis 3610 (B. subtilis 3610; DMSO control): 20% (v/v)

inhibition of HK853 activity in follow-up assays (HK853 [3]; Supporting Information Table 1, n=1): slight inhibition
Molecule: O=c1c(-c2ccc(O)cc2)coc2cc(O)cc(O)c12 [Genistein, genistein]

Molecule: N#Cc1c(N)nc2sc(C(=O)Nc3ccc(Br)cc3)c(N)c2c1-c1ccccc1 [TEP, 3,6-diamino-5-cyano-4-phenylthieno[2,3-b]pyridine-2-carboxylic acid (4-bromo-phenyl)-amide]
IC50 values (four HK proteins): low micromolar range

IC50 (HK853 [3]): 463 µM
Molecule: Nc1ncnc2nc[nH]c12 [adenine (10), adenine]

Molecule: CC1(C)S[C@@H]2[C@H](NC(=O)[C@H](N)c3ccccc3)C(=O)N2[C@H]1C(=O)O [ampicillin]
MIC (E. coli DC2): 0.25 µg/mL (≈ 0.715 µM)

Molecule: O=C(N[C@H](CO)[C@H](O)c1ccc([N+](=O)[O-])cc1)C(Cl)Cl [chloramphenicol]
MIC (E. coli DC2): 0.5 to 1 µg/mL (≈ 1.55 to 3.09 µM) | MIC (B. subtilis 3610): 2 to 4 µg/mL (≈ 6.19 to 12.4 µM)

displacement of ADP-BODIPY (1) in primary screening (HTS) (HK853 [1]): failed to displace ADP-BODIPY (1)
Molecule: COC1=C2C[C@@H](C)C[C@H](OC)[C@H](O)[C@@H](C)/C=C(\C)[C@H](OC(N)=O)[C@@H](OC)/C=C\C=C(/C)C(=O)NC(=CC1=O)C2=O [geldanamyin]

displacement of ADP-BODIPY (1) in primary screening (HTS) (HK853 [1]): failed to displace ADP-BODIPY (1)
Molecule: C[C@@H]1C[C@H]2O[C@@H]2/C=C\C=C\C(=O)Cc2c(Cl)c(O)cc(O)c2C(=O)O1 [radicicol]
difference in selectivity between Hsp90 and PhoQ (PhoQ): > 30 fold

MIC (B. subtilis 3610): 0.5 µg/mL (≈ 0.345 µM)
Molecule: CN[C@H](CC(C)C)C(=O)N[C@H]1C(=O)N[C@@H](CC(N)=O)C(=O)N[C@H]2C(=O)N[C@H]3C(=O)N[C@H](C(=O)N[C@H](C(=O)O)c4cc(O)cc(O)c4-c4cc3ccc4O)[C@H](O)c3ccc(c(Cl)c3)Oc3cc2cc(c3O[C@@H]2O[C@H](CO)[C@@H](O)[C@H](O)[C@H]2O[C@H]2C[C@](C)(N)[C@H](O)[C@H](C)O2)Oc2ccc(cc2Cl)[C@H]1O [vancomycin]

MIC values B. subtilis 3610 (B. subtilis 3610; 20 h at 37 °C, lowest concentration that inhibited visible growth): ≤0.06–0.5 μg mL^–1
Molecule: penicillin

From publication PMC4301073 (ACS Chemical Biology, 2014)
